The source of these data is publication PMC10759174 (RSC Advances, 2024).

Usually IC50 stands for the point on the concentration scale where inhibition reaches its midpoint.

Experiment [1] deals with T1, ovine COX-1 (Ovis aries, UniProt P05979).
T1 sequence (P05979 25-600): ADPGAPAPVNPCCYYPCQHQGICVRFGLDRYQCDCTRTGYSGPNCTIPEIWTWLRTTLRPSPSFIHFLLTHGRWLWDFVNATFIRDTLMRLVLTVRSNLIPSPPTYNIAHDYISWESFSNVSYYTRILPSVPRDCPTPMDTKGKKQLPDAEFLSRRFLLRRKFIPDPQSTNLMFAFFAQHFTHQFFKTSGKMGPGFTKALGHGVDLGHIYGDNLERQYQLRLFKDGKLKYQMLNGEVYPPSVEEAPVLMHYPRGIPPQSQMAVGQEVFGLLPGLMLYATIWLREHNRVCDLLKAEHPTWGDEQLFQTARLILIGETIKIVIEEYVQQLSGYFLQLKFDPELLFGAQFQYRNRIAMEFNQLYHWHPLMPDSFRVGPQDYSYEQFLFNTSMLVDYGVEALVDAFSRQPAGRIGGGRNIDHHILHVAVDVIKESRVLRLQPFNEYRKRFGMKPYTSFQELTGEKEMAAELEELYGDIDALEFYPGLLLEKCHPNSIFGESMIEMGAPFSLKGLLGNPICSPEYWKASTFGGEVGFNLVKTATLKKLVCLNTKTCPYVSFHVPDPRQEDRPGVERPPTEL
Nature of the experiment: COX-1 inhibitor screening assay kit. Type of experiment: biochemical.

The target of experiment [2] is T2, human recombinant COX-2 (Homo sapiens, UniProt P35354).
T2 sequence (P35354 18-604): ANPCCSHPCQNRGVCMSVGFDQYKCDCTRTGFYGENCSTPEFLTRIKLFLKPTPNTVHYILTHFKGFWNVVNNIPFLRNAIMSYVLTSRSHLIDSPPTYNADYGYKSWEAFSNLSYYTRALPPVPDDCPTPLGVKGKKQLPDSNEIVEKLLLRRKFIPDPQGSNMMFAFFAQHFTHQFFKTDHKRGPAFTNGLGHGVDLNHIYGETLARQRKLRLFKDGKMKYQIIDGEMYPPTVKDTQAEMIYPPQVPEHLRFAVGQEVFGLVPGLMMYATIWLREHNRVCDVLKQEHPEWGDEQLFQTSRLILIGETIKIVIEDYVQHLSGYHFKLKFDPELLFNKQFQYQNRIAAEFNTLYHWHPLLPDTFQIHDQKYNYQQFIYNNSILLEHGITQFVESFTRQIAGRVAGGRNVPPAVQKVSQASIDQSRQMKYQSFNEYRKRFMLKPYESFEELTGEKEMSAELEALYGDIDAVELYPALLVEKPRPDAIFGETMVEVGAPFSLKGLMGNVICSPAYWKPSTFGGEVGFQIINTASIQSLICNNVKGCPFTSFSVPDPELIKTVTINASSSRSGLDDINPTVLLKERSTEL
Nature of the experiment: COX-2 inhibitor screening assay kit. Type of experiment: biochemical. As to conditions: for IC50 COX-1/COX-2 (in vitro COX-2 selectivity index): IC50 of COX-1/COX-2.

Experiment [3] can be described thus: DPPH free radical scavenging assay. The conditions noted are these: at a concentration of 1000 μg mL^−1. An outline of the steps: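 DPPH 0.1 mM in ethanol, 1 mL, added to 3 mL of test compound solution in ethanol at 1000 μg mL−1. The mixture was shaken vigorously, left 30 min at room temperature, and absorbance read at 517 nm. Ascorbic acid served as reference, run in triplicate. % scavenging = (A0 − A1)/A0 × 100, where A0 is control-reaction absorbance and A1 is absorbance with sample.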
A general note: The DPPH test is a chemical assay of radical scavenging.

`NC1=NC(=S)NC12CCCCC2` [Compound 4, 4-Amino-1,3-diazaspiro[4.5]dec-3-ene-2-thione]: the IC50 in experiment [1] is 7.5 µM. Further, in experiment [2], the IC50 stood at 0.135 µM and the “IC50 COX-1/COX-2 (in vitro COX-2 selectivity index)” value stood at 55.56 µM. In experiment [3] (listed as Comp. 4), this compound registered a DPPH scavenging% of 61.1%.
Consider `O=C1NC2(CCCCC2)c2nc3c(c(-c4ccccc4)c21)CCCC3` [Compound 11, 9′-Phenyl-5′,6′,7′,8′-tetrahydrospiro[cyclohexane-1,3′-pyrrolo[3,4-b]quinolin]-1′(2′H)-one], for which the IC50 was 10.5 µM in experiment [1] and 0.06 µM in experiment [2]. For the same compound, the “IC50 COX-1/COX-2 (in vitro COX-2 selectivity index)” value in experiment [2] was determined as 175.00 µM. Moreover, the DPPH scavenging% in experiment [3] (listed as Comp. 11) is recorded as 86.1%.
In experiment [1], `O=C1NC2(CCCCC2)c2[nH]c(=S)nc(-c3ccccc3)c21` [Compound 14, 4′-Phenyl-2′-thioxo-1′,2′-dihydrospiro[cyclohexane-1,7′-pyrrolo[3,4-d]pyrimidin]-5′(6′H)-one] came in with an IC50 of 6 µM. For the same compound, in experiment [2], the IC50 amounted to 0.08 µM and the “IC50 COX-1/COX-2 (in vitro COX-2 selectivity index)” value amounted to 75.00 µM. Also, the DPPH scavenging% in experiment [3] amounted to 66.5%.
With `O=C1CCC(=O)C2(CCCCC2)N1` [Compound 6, 1-Azaspiro[5.5]undecane-2,5-dione], the half-maximal inhibitory concentration (IC50) in experiment [1] came to 11.5 µM; in experiment [2] it was 0.089 µM. The “IC50 COX-1/COX-2 (in vitro COX-2 selectivity index)” value in experiment [2] came to 129.21 µM. For the same compound, in experiment [3], the DPPH scavenging% amounted to 74.4%.
On to `O=C1O[C@H]([C@@H](O)CO)C(O)=C1O` [Ascorbic acid, ascorbic acid, reference compound], for which the DPPH scavenging% in experiment [3] is recorded as 97%.
Turning to `Cc1cc(-c2ccccc2)c2c(n1)C1(CCCCC1)NC2=O` [Compound 17, 2′-Methyl-4′-phenylspiro[cyclohexane-1,7′-pyrrolo[3,4-b]pyridin]-5′(6′H)-one], the IC50 in experiment [1] was 8 µM; in experiment [2], 0.099 µM. Further, the “IC50 COX-1/COX-2 (in vitro COX-2 selectivity index)” value in experiment [2] stood at 80.81 µM.
